# Experimental data reported in ChEMBL document CHEMBL5303300, “EUbOPEN Chemogenomics Library - Multiplex” (2023).
# Values joined by “and” are separate entries in the source; they are usually repeats but may differ in a detail not shown here. Equal values may be shown once.
# What was measured:
# Fibroblast = test: Multiplex assay against human fibroblast; assay type: toxicity, cell-based; conditions: number of replicates 2
# Summary of the method: (§1)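 On a CQ1 microscope at 37°C and 5% CO2, live cells were imaged after compound addition. They had been stained at seeding with Hoechst33342, BioTracker Green Microtubule Cytoskeleton Dye, MitoTracker Red and Annexin V Alexa Fluor 680. CellPathfinder machine-learning gating assigned cells to Hoechst high-intensity objects or normal cells, normal cells to healthy, pyknosed or fragmented nuclei, and pyknosed cells to mitotic or apoptotic. Tubulin, mitochondrial-mass and membrane-permeability phenotypes are per cents of healthy-nucleus cells.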
# HEK-293T = test: Multiplex assay against HEK293T; assay type: toxicity, cell-based; conditions: human, number of replicates 2; summary of the method: as §1
# [1] = 12 h, 1 µM, compound concentration 1 uM
# [2] = 12 h, 10 µM, compound concentration 10 uM
# [3] = 24 h, 1 µM, compound concentration 1 uM
# [4] = 24 h, 10 µM, compound concentration 10 uM
# [5] = 48 h, 1 µM, compound concentration 1 uM
# [6] = 48 h, 10 µM, compound concentration 10 uM
smiles,measurement,setting,value
COc1cc(N(C)c2ccnc3ccc(C(F)(F)F)cc23)cc(OC)c1OC,Population Apoptotic (%),Fibroblast; [1],43% and 38%
same,Population Fragmented Nuclei (%),Fibroblast; [1],7% and 10%
same,Population Healthy Nuclei (%),Fibroblast; [1],68% and 65%
same,Population Hoechst High Intensity Objects (%),Fibroblast; [1],0%
same,Population Membrane Permeable-Phenotype (%),Fibroblast; [1],10% and 7%
same,Population Mitochondria Different-Phenotype (%),Fibroblast; [1],0%
same,Population Mitotic Cells (%),Fibroblast; [1],56% and 61%
same,Population Normal (%),Fibroblast; [1],100% and 99%
same,Population Pyknosed Nuclei (%),Fibroblast; [1],23% and 24%
same,Population Tubulin-Different-Phenotype (%),Fibroblast; [1],21% and 18%
same,Total Cell Count,Fibroblast; [1],216 and 225
same,Population Apoptotic (%),Fibroblast; [2],48% and 39%
same,Population Fragmented Nuclei (%),Fibroblast; [2],6% and 11%
same,Population Healthy Nuclei (%),Fibroblast; [2],77% and 63%
same,Population Hoechst High Intensity Objects (%),Fibroblast; [2],0%
same,Population Membrane Permeable-Phenotype (%),Fibroblast; [2],4% and 9%
same,Population Mitochondria Different-Phenotype (%),Fibroblast; [2],5% and 4%
same,Population Mitotic Cells (%),Fibroblast; [2],51% and 60%
same,Population Normal (%),Fibroblast; [2],100%
same,Population Pyknosed Nuclei (%),Fibroblast; [2],15% and 24%
same,Population Tubulin-Different-Phenotype (%),Fibroblast; [2],33% and 40%
same,Total Cell Count,Fibroblast; [2],175 and 219
same,Population Apoptotic (%),Fibroblast; [3],48% and 50%
same,Population Fragmented Nuclei (%),Fibroblast; [3],7% and 13%
same,Population Healthy Nuclei (%),Fibroblast; [3],69% and 59%
same,Population Hoechst High Intensity Objects (%),Fibroblast; [3],0%
same,Population Membrane Permeable-Phenotype (%),Fibroblast; [3],8% and 4%
same,Population Mitochondria Different-Phenotype (%),Fibroblast; [3],1%
same,Population Mitotic Cells (%),Fibroblast; [3],51% and 49%
same,Population Normal (%),Fibroblast; [3],100% and 99%
same,Population Pyknosed Nuclei (%),Fibroblast; [3],23% and 27%
same,Population Tubulin-Different-Phenotype (%),Fibroblast; [3],24% and 14%
same,Total Cell Count,Fibroblast; [3],229 and 213
same,Population Apoptotic (%),Fibroblast; [4],60% and 54%
same,Population Fragmented Nuclei (%),Fibroblast; [4],9% and 12%
same,Population Healthy Nuclei (%),Fibroblast; [4],71% and 66%
same,Population Hoechst High Intensity Objects (%),Fibroblast; [4],0%
same,Population Membrane Permeable-Phenotype (%),Fibroblast; [4],4%
same,Population Mitochondria Different-Phenotype (%),Fibroblast; [4],3% and 6%
same,Population Mitotic Cells (%),Fibroblast; [4],39% and 45%
same,Population Normal (%),Fibroblast; [4],100% and 99%
same,Population Pyknosed Nuclei (%),Fibroblast; [4],18% and 20%
same,Population Tubulin-Different-Phenotype (%),Fibroblast; [4],27% and 30%
same,Total Cell Count,Fibroblast; [4],176 and 216
same,Population Apoptotic (%),Fibroblast; [5],66% and 47%
same,Population Fragmented Nuclei (%),Fibroblast; [5],8% and 14%
same,Population Healthy Nuclei (%),Fibroblast; [5],73% and 61%
same,Population Hoechst High Intensity Objects (%),Fibroblast; [5],0%
same,Population Membrane Permeable-Phenotype (%),Fibroblast; [5],1% and 7%
same,Population Mitochondria Different-Phenotype (%),Fibroblast; [5],0%
same,Population Mitotic Cells (%),Fibroblast; [5],33% and 52%
same,Population Normal (%),Fibroblast; [5],100%
same,Population Pyknosed Nuclei (%),Fibroblast; [5],18% and 23%
same,Population Tubulin-Different-Phenotype (%),Fibroblast; [5],10% and 12%
same,Total Cell Count,Fibroblast; [5],229 and 214
same,Population Apoptotic (%),Fibroblast; [6],64% and 75%
same,Population Fragmented Nuclei (%),Fibroblast; [6],9% and 12%
same,Population Healthy Nuclei (%),Fibroblast; [6],72% and 70%
same,Population Hoechst High Intensity Objects (%),Fibroblast; [6],0%
same,Population Membrane Permeable-Phenotype (%),Fibroblast; [6],0% and 1%
same,Population Mitochondria Different-Phenotype (%),Fibroblast; [6],3% and 5%
same,Population Mitotic Cells (%),Fibroblast; [6],35% and 24%
same,Population Normal (%),Fibroblast; [6],99% and 100%
same,Population Pyknosed Nuclei (%),Fibroblast; [6],18% and 16%
same,Population Tubulin-Different-Phenotype (%),Fibroblast; [6],35% and 25%
same,Total Cell Count,Fibroblast; [6],173 and 226
same,Population Apoptotic (%),HEK-293T; [1],58% and 48%
same,Population Fragmented Nuclei (%),HEK-293T; [1],5% and 4%
same,Population Healthy Nuclei (%),HEK-293T; [1],81% and 79%
same,Population Hoechst High Intensity Objects (%),HEK-293T; [1],7% and 6%
same,Population Membrane Permeable-Phenotype (%),HEK-293T; [1],2% and 5%
same,Population Mitochondria Different-Phenotype (%),HEK-293T; [1],13% and 17%
same,Population Mitotic Cells (%),HEK-293T; [1],41% and 51%
same,Population Normal (%),HEK-293T; [1],92% and 93%
same,Population Pyknosed Nuclei (%),HEK-293T; [1],12% and 16%
same,Population Tubulin-Different-Phenotype (%),HEK-293T; [1],50% and 48%
same,Total Cell Count,HEK-293T; [1],523 and 568
same,Population Apoptotic (%),HEK-293T; [2],42% and 52%
same,Population Fragmented Nuclei (%),HEK-293T; [2],3% and 2%
same,Population Healthy Nuclei (%),HEK-293T; [2],82% and 80%
same,Population Hoechst High Intensity Objects (%),HEK-293T; [2],5%
same,Population Membrane Permeable-Phenotype (%),HEK-293T; [2],5% and 3%
same,Population Mitochondria Different-Phenotype (%),HEK-293T; [2],34% and 29%
same,Population Mitotic Cells (%),HEK-293T; [2],57% and 47%
same,Population Normal (%),HEK-293T; [2],94%
same,Population Pyknosed Nuclei (%),HEK-293T; [2],14% and 17%
same,Population Tubulin-Different-Phenotype (%),HEK-293T; [2],79% and 82%
same,Total Cell Count,HEK-293T; [2],570 and 542
same,Population Apoptotic (%),HEK-293T; [3],54% and 36%
same,Population Fragmented Nuclei (%),HEK-293T; [3],5% and 6%
same,Population Healthy Nuclei (%),HEK-293T; [3],83% and 85%
same,Population Hoechst High Intensity Objects (%),HEK-293T; [3],7% and 6%
same,Population Membrane Permeable-Phenotype (%),HEK-293T; [3],3% and 5%
same,Population Mitochondria Different-Phenotype (%),HEK-293T; [3],6% and 4%
